The values that follow come from PMC3621463 (Nature Communications, 2012).

In assay [1] the test system is PIMT. In words: In vitro methylation assay with recombinant GST-PIMT. It counts as biochemical. Particulars: GST-p53 1–82 methylated by GST-PIMT or His-PIMT, followed by NaOH; fluorography.
Assay [2] deals with U2OS cells. The assay can be described thus: Flow cytometry, early apoptosis, adriamycin. Type of assay: cell-based. The following applies: adriamycin 1 μg ml−1, one day; control cells (control siRNA); n=4. In outline:
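U2OS cells were transfected with PIMT or control siRNA. After 2 days they were treated with adriamycin, and apoptotic cells were scored by flow cytometry one day later. At least 10,000 cells were analysed per treatment. Significance was tested by Student's t-test.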
(A flow cytometer gives signals particle by particle.)

For assay [3], the system named is p21 or Bax promoter luciferase. In words: Luciferase assay, p53-dependent transcription. Type of assay: cell-based. Particulars: H1299 cells, p21-luc or Bax-luc; n=4.
The test system of assay [4] is p53-HDM2 interaction. The assay can be described thus: p53-HDM2 co-immunoprecipitation. It counts as cell-based. The following applies: U2OS cells (PIMT siRNA) or H1299 cells (HA-p53, Flag-PIMT). In outline: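 Supernatants were incubated overnight at 4 °C with FLAG-, HA- or p53-antibody agarose and washed twice. Eluates were boiled 5 min, run on 4–12% Bis–Tris gels and immunoblotted with HRP-conjugated primary antibodies using chemiluminescence.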

The subject of assay [5] is p53 ubiquitination. The assay can be described thus: p53 ubiquitination. It counts as cell-based. The following applies: U2OS or H1299 cells, MG132 40 μM.
Assay [6] deals with p53. In words: p53 protein level, immunoblot. It counts as cell-based. The following applies: U2OS cells, PIMT siRNA/shRNA or ectopic PIMT expression.

For the molecule “p53 (amino acids 1–82): N terminus of p53 (amino acids 1–82)”, the “methylation after alkaline treatment” value in assay [1] is listed as “removed upon alkaline treatment”.
For the molecule `COc1cccc2c1C(=O)c1c(O)c3c(c(O)c1C2=O)C[C@@](O)(C(=O)CO)C[C@@H]3O[C@H]1C[C@H](N)[C@H](O)[C@H](C)O1` [adriamycin], in assay [2], the early apoptosis stood at 19.5%.
Regarding “protein L-isoaspartyl methyltransferase [PIMT]”, the p53-dependent transcription result in assay [3] was “inhibited the p53-dependent transcription of both reporter genes”. The p53-HDM2 interaction result in assay [4] is reported as “enhanced”. In assay [5], the “ubiquitination of p53” value is recorded as “increased p53 ubiquitination”. The p53 protein level entry in assay [6] is “decreased the p53 protein levels in a dose-dependent manner”.
